The inhibition is the relative decrease from the control value, in per cent. In general, IC50 refers to the concentration that gives 50% inhibition.

In brackets after ≈: the same amount, converted by molar mass. Activity calls are given as the source filed them. No cut-off for these calls is given here.

From ChEMBL document CHEMBL4145675, “2-Phenylquinoline S. aureus NorA Efflux Pump Inhibitors: Evaluation of the Importance of Methoxy Group Introduction” (J Med Chem, 2018) come the findings set out here.

The target of data set [1] is T1, Quinolone resistance protein NorA (Staphylococcus aureus) (UniProt P0A0J7).
T1 sequence (whole entry): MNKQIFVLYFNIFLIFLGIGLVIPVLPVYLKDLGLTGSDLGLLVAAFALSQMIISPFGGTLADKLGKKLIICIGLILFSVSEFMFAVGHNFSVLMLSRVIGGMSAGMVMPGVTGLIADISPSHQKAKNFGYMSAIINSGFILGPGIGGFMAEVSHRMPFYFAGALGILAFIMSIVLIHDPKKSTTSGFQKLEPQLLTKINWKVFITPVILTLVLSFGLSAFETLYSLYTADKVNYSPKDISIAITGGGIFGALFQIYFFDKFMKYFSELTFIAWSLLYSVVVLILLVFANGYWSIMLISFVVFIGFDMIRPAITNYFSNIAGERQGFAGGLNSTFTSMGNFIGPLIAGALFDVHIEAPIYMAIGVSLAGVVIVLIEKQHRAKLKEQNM
The data set is described as follows: Inhibition of NorA in Staphylococcus aureus SA-1199B expressing GrlA A116E mutant assessed as reduction in EtBr efflux at 50 uM incubated for 5 mins by fluorescence based assay. In a few lines: (§1)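 Cells were grown overnight in cation-supplemented Mueller-Hinton broth at 35 °C and subcultured to OD600 0.7–0.8. They were loaded at OD600 0.8 with 25 µM EtBr plus 100 µM CCCP (final) for 20 min at room temperature. Cells were then resuspended in fresh broth with or without compound, 50 µM for the single-point screen or a concentration series for IC50. Fluorescence (ex 485/em 645 nm) was read for 5 min. Inhibition was calculated from the fluorescence decrease versus untreated cells. Biological triplicate, each run twice.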

Data set [2] addresses Quinolone resistance protein NorA (Staphylococcus aureus, UniProt P0A0J7, A116E). As to the kind of experiment: Inhibition of NorA in Staphylococcus aureus SA-1199B expressing GrlA A116E mutant assessed as reduction in EtBr efflux incubated for 5 mins by fluorescence based assay. In short, it runs like this: as §1
Data set [3] deals with Staphylococcus aureus. The data set is described as follows: Antimicrobial activity against Staphylococcus aureus SA-1199B expressing wild type norA and co-expressing GrlA A116E mutant by microdilution method. It is filed as organism-based. Conditions: in vivo. In a few lines:
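CLSI broth microdilution MIC of the compound alone. Strains: SA-K1902 (norA deleted), SA-K2378 (SA-K1902 carrying norA plus its promoter on multicopy plasmid pCU1), SA-1199B (norA overexpressing, GrlA A116E).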

Data set [4] deals with Staphylococcus aureus. The data set is described as follows: Synergistic potentiation of ciprofloxacin-induced antimicrobial activity against Staphylococcus aureus SA-1199 at 0.78 to 100 ug/ml by microdilution method based Checkerboard assay. It is filed as functional, organism-based. (In general: In broth dilution the organism is exposed to a series of concentrations in liquid medium.)

For data set [5], the system named is Staphylococcus aureus. The data set is described as follows: Antimicrobial activity against Staphylococcus aureus SA-1199B expressing wild type norA by microdilution method. It is filed as organism-based. Conditions: in vivo. In short, it runs like this: (§2)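 Broth microdilution MIC per CLSI guidelines. ATCC 25923 is norA wild-type. SA-1199B overexpresses norA and carries an A116E GrlA substitution.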

The subject of data set [6] is Staphylococcus aureus. As to the kind of experiment: Antimicrobial activity against Staphylococcus aureus ATCC 25923 by microdilution method. It is filed as organism-based. Conditions: in vivo. In a few lines: as §2
Data set [7] has as its target T1, Quinolone resistance protein NorA (Staphylococcus aureus). As to the kind of experiment: Inhibition of NorA in Staphylococcus aureus SA-1199B expressing GrlA A116E mutant assessed as minimal potentiating drug concentration causing 8 fold reduction in ciprofloxacin MIC by microdilution method based Checkerboard assay.
The test system of data set [8] is Staphylococcus aureus. As to the kind of experiment: Synergistic potentiation of ciprofloxacin-induced antimicrobial activity against wild type Staphylococcus aureus ATCC 25923 at 0.78 to 100 ug/ml by microdilution method based Checkerboard assay. Format: functional, organism-based.
Data set [9] deals with T1, Quinolone resistance protein NorA (Staphylococcus aureus). The data set is described as follows: Inhibition of NorA in Staphylococcus aureus SA-1199B expressing GrlA A116E mutant assessed as synergistic potentiation of ciprofloxacin-induced antimicrobial activity at 0.78 to 100 ug/ml by microdilution method based Checkerboard assay.

As for `CCCOc1ccc(-c2cc(OCCCl)c3cc(OC)ccc3n2)cc1`, in data set [1], the inhibition amounted to 10.5%.

Take `CCCOc1ccc(-c2cc(O)c3c(OC)cccc3n2)cc1`: the half-maximal inhibitory concentration (IC50) in [2] worked out at 4.1 µM. Moreover, in [1], the inhibition was 91.4%. Moreover, the MIC in data set [3] stood at 40.4 µM (≈ 12.5 µg/mL).

`CCCOc1ccc(-c2cc(OCCCN(C)C)c3cccc(OC)c3n2)cc1`: the inhibition in data set [1] stood at 64.7%.

`CCCOc1ccc(-c2cc(OCCN3CCN(Cc4ccccc4)CC3)c3cc(OC)ccc3n2)cc1`: in data set [1], the inhibition is 32%.

As to `CCCOc1ccc(-c2cc(OCCN3CCNCC3)c3ccc(OC)cc3n2)cc1`, in data set [2], the IC50 came to 5.5 µM. In addition, the inhibition in [1] was found to be 100%. Besides, the inhibition entry in [4] and in data set [9] was “Active” in each case. Also, the MIC in [5] worked out at 100 µg/mL (≈ 237 µM); in data set [6], 100 µg/mL (≈ 237 µM); in data set [3], 237 µM (≈ 99.9 µg/mL). In addition, the Activity in [7] came to 6.25 µg/mL. In addition, the “synergistic potentiation of ciprofloxacin activity” value (“synergistic potentiation” below) in data set [8] is “Active”.

Consider `CCCOc1ccc(-c2cc(OCCN3CCc4cc(OC)c(OC)cc4C3)c3cc(OC)ccc3n2)cc1`, for which the inhibition in data set [1] worked out at 33%.

Turning to `CCCOc1ccc(-c2cc(O)c3ccc(OC)cc3n2)cc1`, in data set [1], the inhibition was determined as 55.7%.

As to `C=COc1cc(-c2ccc(OCCC)cc2)nc2c(OC)cccc12`, the inhibition in [1] turned out to be 13.3%.

With `CCCOc1ccc(-c2cc(OCCN(CC)CC)c3cccc(OC)c3n2)cc1`, the IC50 in data set [2] is 13.7 µM. The inhibition in data set [1] is 83.1%. The compound further gave an MIC in data set [3] of 245 µM (≈ 100 µg/mL).

For `CCCOc1ccc(-c2cc(OCCN(CC)CC)c3cc(OC)c(OC)cc3n2)cc1`, the 50% inhibitory concentration (IC50) in data set [2] turned out to be 4.1 µM. The inhibition in data set [1] turned out to be 95.4%. Besides, the inhibition result in data set [4] and in [9] was “Active” in each case. Further, the MIC in [5] was > 100 µg/mL; in [6], 100 µg/mL (≈ 228 µM); in data set [3] it was > 228 µM. Besides, the Activity in [7] was determined as 50 µg/mL. In addition, in [8], the “synergistic potentiation” value is “Active”.

On to `CCCOc1ccc(-c2cc(OCCN3CCCCCC3)c3cccc(OC)c3n2)cc1`, for which the inhibition in data set [1] worked out at 72.8%.

For `CCCOc1ccc(-c2cc(OCCCN(C)C)c3cc(OC)ccc3n2)cc1`, the inhibition in [1] amounted to 79.5%.

Turning to `CCCOc1ccc(-c2cc(OCCN3CCCCC3)c3cc(OC)c(OC)cc3n2)cc1`, the IC50 in data set [2] amounted to 3.9 µM. Also, in [1], the inhibition was determined as 92.1%. In addition, the inhibition entry in [4] and in [9] was “Active” each time. The figures for the MIC in data set [5], in [6] and in data set [3] were > 100 µg/mL, 100 µg/mL (≈ 222 µM) and > 222 µM, respectively. In addition, the Activity in data set [7] is 3.13 µg/mL. For the same compound, in data set [8], the “synergistic potentiation” value was “Active”.

For the compound `CCCOc1ccc(-c2cc(O)c3cc(OC)c(OC)cc3n2)cc1`, in [1], the inhibition is 79.2%.

For the compound `CCCOc1ccc(-c2cc(OCCN3CCCCCC3)c3c(OC)cc(OC)cc3n2)cc1`, in [1], the inhibition amounted to 74.1%.

For `CCCOc1ccc(-c2cc(OCCCN(C)C)c3ccc(OC)cc3n2)cc1`, in data set [2], the IC50 turned out to be 4.3 µM. The inhibition in [1] is 100%. The inhibition entry in data set [4] and in data set [9] was “Active” throughout. For the same compound, the MIC in data set [5] was determined as 100 µg/mL (≈ 253 µM); in data set [6] it was 100 µg/mL (≈ 253 µM); in data set [3], 232 µM (≈ 91.5 µg/mL). The Activity in [7] came out at 6.25 µg/mL. Besides, the “synergistic potentiation” value in [8] was “Active”.

For `CCCOc1ccc(-c2cc(OCCN3CCNCC3)c3cccc(OC)c3n2)cc1`, the IC50 in [2] was determined as 9.9 µM. Further, in data set [1], the inhibition was determined as 100%. The inhibition entry in [4] and in data set [9] was “Active” throughout. Moreover, the MIC is > 100 µg/mL in [5], > 100 µg/mL in data set [6] and > 237 µM in data set [3]. Moreover, the Activity in data set [7] is 25 µg/mL. Besides, the “synergistic potentiation” value in data set [8] was “Active”.

Consider `CCCOc1ccc(-c2cc(OCCN3CCCCCC3)c3c(OC)cccc3n2)cc1`, for which the inhibition in data set [1] turned out to be 74.8%.

On to `CCCOc1ccc(-c2cc(OCCN3CCNCC3)c3cc(OC)ccc3n2)cc1`, for which the IC50 in data set [2] turned out to be 15.6 µM. In data set [1], the inhibition was 84.4%. The compound further displayed an MIC in [3] of 29.6 µM (≈ 12.5 µg/mL).

On to `CCCOc1ccc(-c2cc(OCCN3CCCCC3)c3c(OC)cccc3n2)cc1`, for which the IC50 in [2] was found to be 19.1 µM. Besides, the inhibition in data set [1] was determined as 83.4%. The MIC in data set [3] is 59.4 µM (≈ 25 µg/mL).

On to `CCCOc1ccc(-c2cc(OCCN3CCCCC3)c3c(OC)cc(OC)cc3n2)cc1`, for which the inhibition in data set [1] stood at 49.7%.

Take `CCCOc1ccc(-c2cc(OCCN3CCN(Cc4ccccc4)CC3)c3ccc(OC)cc3n2)cc1`: the IC50 in [2] came to 7.3 µM. For the same compound, the inhibition in data set [1] was 92.1%. For the same compound, the inhibition result in [4] and in [9] was “Active” in each case. In addition, the MIC in data set [5] was > 100 µg/mL; in [6], > 100 µg/mL; in data set [3] it was > 195 µM. In addition, in [7], the Activity is > 100 µg/mL. Besides, in data set [8], the “synergistic potentiation” value is “Active”.

As for `CCCOc1ccc(-c2cc(OCCN3CCCCCC3)c3cc(OC)c(OC)cc3n2)cc1`, the inhibition in data set [1] worked out at 67.9%.

As to `CCCOc1ccc(-c2cc(OCCCl)c3ccc(OC)cc3n2)cc1`, in [1], the inhibition stood at 57.5%.

Regarding `CCCOc1ccc(-c2cc(OCCN3CCc4cc(OC)c(OC)cc4C3)c3cccc(OC)c3n2)cc1`, the inhibition in data set [1] amounted to 65.5%.

In the case of `CCCOc1ccc(-c2cc(OCCN3CCCCCC3)c3cc(OC)ccc3n2)cc1`, the half-maximal inhibitory concentration (IC50) in data set [2] was found to be 8.1 µM. In addition, the inhibition in [1] was 92.2%. The inhibition entry in [4] and in data set [9] was “Active” each time. Besides, the values for the MIC in [5], in data set [6] and in data set [3] were 25 µg/mL (≈ 57.5 µM), 12.5 µg/mL (≈ 28.8 µM) and 28.7 µM (≈ 12.5 µg/mL), respectively. Moreover, in data set [7], the Activity was < 3.13 µg/mL. Also, the “synergistic potentiation” value in data set [8] is “Active”.

For `CCCOc1ccc(-c2cc(OCCN(CC)CC)c3cc(OC)cc(OC)c3n2)cc1`, in data set [2], the half-inhibitory concentration (IC50) is 4.6 µM. Further, the inhibition in [1] amounted to 92.4%. Moreover, the inhibition entry in [4] and in [9] was “Active” each time. For the same compound, the MIC is > 100 µg/mL in data set [5], 100 µg/mL (≈ 228 µM) in data set [6] and > 228 µM in data set [3]. Moreover, in data set [7], the Activity is 6.25 µg/mL. Further, the “synergistic potentiation” value in data set [8] was “Active”.

`CCCOc1ccc(-c2cc(OCCCl)c3cccc(OC)c3n2)cc1`: in data set [1], the inhibition is 6.8%.

`CCCOc1ccc(-c2cc(OCCN3CCCCC3)c3cccc(OC)c3n2)cc1`: the IC50 in [2] was found to be 11.9 µM. Also, in [1], the inhibition worked out at 88.7%. Also, the MIC in data set [3] amounted to 238 µM (≈ 100 µg/mL).

On to `CCCOc1ccc(-c2cc(OCCN3CCCCC3)c3cc(OC)cc(OC)c3n2)cc1`, for which, in [2], the IC50 amounted to 3.8 µM. For the same compound, the inhibition in [1] is 93.8%. The inhibition entry in data set [4] and in [9] was “Active” in each case. In addition, the figures for the MIC in data set [5], in data set [6] and in data set [3] were > 100 µg/mL, 100 µg/mL (≈ 222 µM) and > 222 µM, respectively. The Activity in data set [7] worked out at 6.25 µg/mL. The “synergistic potentiation” value in [8] is “Active”.
